# Experimental data as given in ChEMBL document CHEMBL1139110, “Structure-activity relationships of some taxoids as multidrug resistance modulator” (Bioorg Med Chem Lett, 2007).
# Tests used:
# [1] = Cytotoxicity againt multidrug-resistant human 2780AD cells; type: functional, cell-based; conditions: A2780 ADR
# Procedure, shortened: (§1)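 Each drug was tested alone or with a modulator added at final […]; verapamil was the reference modulator. Values are the mean of triplicate determinations.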
# A2780 = assay: Cytotoxicity againt human A2780 cells; type: functional, cell-based; procedure, shortened: as §1
# [2] = Effect on calcein accumulation in multidrug-resistant human 2780AD cells at 2.5 ug/ml relative to control; type: functional, A2780 ADR
# Procedure, shortened: (§2)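 Multidrug-resistant human ovarian cancer 2780AD cells were exposed to test compounds at […], with verapamil as the positive control. Calcein accumulated in the cells was measured relative to a control experiment. Values are the mean of triplicate determinations.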
# [3] = Effect on calcein accumulation in multidrug-resistant human 2780AD cells at 25 ug/ml relative to control; type: functional, A2780 ADR; procedure, shortened: as §2
# [4] = Effect on calcein accumulation in multidrug-resistant human 2780AD cells at 0.25 ug/ml relative to control; type: functional, A2780 ADR; procedure, shortened: as §2
# [5] = Cytotoxicity againt human WI38 cells; type: cell-based; conditions: WI-38
# Procedure, shortened: (§3)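 IC50 was determined against WI-38, VA-13 and HepG2 cells and is given as the mean of duplicate determinations.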
# HepG2 = assay: Cytotoxicity againt human HepG2 cells; type: functional, cell-based; procedure, shortened: as §3
# WI-38 VA13 = assay: Cytotoxicity againt human VA13 cells; type: functional, cell-based; procedure, shortened: as §3
SMILES,IC50 [1] [µM],IC50 (A2780) [µM],Activity [2] [%],Activity [3] [%],Activity [4] [%],IC50 [5] [µg/mL],IC50 (HepG2) [µg/mL],IC50 (WI-38 VA13) [µg/mL]
CC(=O)O[C@H]1C(=O)[C@@]2(C)[C@H]([C@H](OC(=O)c3ccccc3)[C@]3(O)C[C@H](OC(=O)[C@H](O)[C@@H](NC(=O)c4ccccc4)c4ccccc4)C(C)=C1C3(C)C)[C@]1(OC(C)=O)CO[C@@H]1C[C@@H]2O [PACLITAXEL],0.535,0.0007,–,–,–,–,–,–
CC(=O)O[C@@]12CO[C@@H]1C[C@H](O)[C@@]1(C)C(=O)[C@H](O)C3=C(C)[C@@H](O)C[C@@](O)([C@@H](OC(=O)c4ccccc4)[C@H]21)C3(C)C,–,–,90,93,95,–,–,–
COc1ccc(CCN(C)CCCC(C#N)(c2ccc(OC)c(OC)c2)C(C)C)cc1OC (stereo unspecified),–,–,103,140,99,–,–,–
CC(=O)O[C@H]1C(=O)[C@]2(C)CC[C@H]3OC[C@@]3(O)[C@H]2[C@H](OC(=O)c2ccccc2)[C@@H]2C[C@H](O)C(C)=C1C2(C)C,–,–,129,163,96,54.2,69.9,77
CC(=O)O[C@H]1C(=O)[C@]2(C)CC[C@H]3OC[C@@]3(O)[C@H]2[C@H](OC(=O)c2ccccc2)[C@@H]2CC(=O)C(C)=C1C2(C)C,–,–,120,137,101,7.38,30.1,7.93
CC1=C2[C@@H](O)[C@H](O)[C@]3(C)CC[C@H]4OC[C@@]4(O)[C@H]3[C@H](OC(=O)c3ccccc3)[C@H](CC1=O)C2(C)C,–,–,110,106,105,> 100,67.7,> 100
CC(=O)OC[C@]1(O)[C@@H](O)CC[C@@]2(C)[C@@H](OC(C)=O)[C@H](OC(C)=O)C3=C(C)C(=O)C[C@@H]([C@@H](O)[C@@H]21)C3(C)C,–,–,97,126,88,> 100,> 100,8.47
CC(=O)OC[C@]1(O)[C@@H](O)CC[C@@]2(C)[C@@H](OC(C)=O)[C@H](OC(C)=O)C3=C(C)C(=O)C[C@@H]([C@@H](OC(=O)/C=C/c4ccccc4)[C@@H]21)C3(C)C,–,–,116,145,88,68.1,2.14,82.3
CC(=O)O[C@H]1C(=O)[C@]2(C)CC[C@H](O)[C@@](O)(CO)[C@H]2[C@H](OC(=O)c2ccccc2)[C@@H]2CC(=O)C(C)=C1C2(C)C,–,–,114,112,88,57.4,33.4,59.6
CC(=O)O[C@@H]1[C@@H]2CC(=O)C(C)=C([C@@H](OC(C)=O)[C@H](OC(C)=O)[C@]3(C)CC[C@H]4OC[C@@]4(O)[C@@H]13)C2(C)C,–,–,120,123,115,77,> 100,> 100
CC[C@]1(O)C[C@H]2CN(CCc3c([nH]c4ccccc34)[C@@](C(=O)OC)(c3cc4c(cc3OC)N(C=O)[C@H]3[C@@](O)(C(=O)OC)[C@H](OC(C)=O)[C@]5(CC)C=CCN6CC[C@]43[C@@H]65)C2)C1 [VINCRISTINE],0.895,0.0009,–,–,–,–,–,–
CC(=O)O[C@@H]1[C@@H]2C[C@H](O)C(C)=C([C@@H](OC(C)=O)[C@H](OC(C)=O)[C@]3(C)CC[C@H]4OC[C@@]4(O)[C@@H]13)C2(C)C,–,–,95,95,94,8.39,> 100,81.5
CC(=O)O[C@H]1C(=O)[C@@]2(C)[C@H]([C@H](OC(=O)c3ccccc3)[C@]3(O)C[C@H](O)C(C)=C1C3(C)C)[C@]1(OC(C)=O)CO[C@@H]1C[C@@H]2O [BACCATIN III],–,–,84,81,93,16.1,9.91,0.84
COc1cccc2c1C(=O)c1c(O)c3c(c(O)c1C2=O)C[C@@](O)(C(=O)CO)C[C@@H]3O[C@H]1C[C@H](N)[C@H](O)[C@H](C)O1 [DOXORUBICIN],0.909,0.013,–,–,–,–,–,–
CC(=O)O[C@@H]1[C@@H]2CC(=O)C(C)=C([C@@H](OC(C)=O)[C@H](OC(C)=O)[C@]3(C)CC[C@H](O)[C@@](O)(CO)[C@@H]13)C2(C)C,–,–,94,88,79,85.3,> 100,9.73
CC(=O)O[C@@H]1C2=C(C)C(=O)C[C@@H]([C@@H](OC(=O)c3ccccc3)[C@H]3[C@@](C)(CC[C@H]4OC[C@]43O)[C@H]1OC(C)=O)C2(C)C,–,–,119,135,97,0.82,7.32,51.9
CC(=O)O[C@H]1[C@H](O)C2=C(C)C(=O)C[C@@H]([C@@H](OC(=O)c3ccccc3)[C@H]3[C@@]1(C)CC[C@H]1OC[C@]13O)C2(C)C,–,–,118,134,115,0.67,43.2,67
CC(=O)O[C@@H]1C2=C(C)C(=O)C[C@@H]([C@@H](OC(=O)c3ccccc3)[C@H]3[C@@](C)(CC[C@H]4OC[C@]43O)[C@H]1O)C2(C)C,–,–,102,140,99,42.3,77.7,> 100
CC(=O)O[C@@H]1[C@@H]2C[C@@H](O)C(C)=C([C@@H](OC(C)=O)[C@H](OC(C)=O)[C@]3(C)CC[C@H]4OC[C@@]4(O)[C@@H]13)C2(C)C,–,–,95,96,82,76.2,> 100,> 100
